ARNT TACC3 PPI: disruptors of ARNT/TACC3 protein interaction, primary screen, biochemical, AlphaScreen, single concentration | Transforming acidic coiled-coil-containing protein 3 (Homo sapiens), Q9Y6A5 | AlphaScreen His-ARNT PAS-B/GST-TACC3 binding, luminescence; TACC3 fragment carries E629A point mutation | inhibition, % at 9.99 µM | 390,000 tested, 0.66% active;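 active = mean inhibition of replicates at least 50% and at least half of replicates each reaching 50%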;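 note: 0% = complete ARNT plus TACC3 wells and 100% = ARNT alone without TACC3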
CAL PDZ FP-1: untagged CAL PDZ binding inhibitors, primary screen, biochemical, fluorescence polarization, HTS | purified CAL PDZ, TMR-peptide fluorescence polarization, 1 h | inhibition, % at 24.9 µM | 300,000 tested, 0.92% active | Golgi-associated PDZ and coiled-coil motif-containing protein (Homo sapiens), Q9HD26;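 active = mean inhibition of at least 30% with at least half of replicates also reaching 30%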;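 note: 0% = DMSO neutral control and 100% = excess unlabeled competitor peptide PRC23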
CaV13 ICDI inh: Primary screen for inhibitors of IQ motif and Ca2+-dependent inactivation inhibitor domain binding in CACNA1D, Förster resonance energy transfer in living cells, …; HEK cells, CFP/YFP FRET ICDI-IQ, plate reader, 10 min; percent FRET-ratio fall versus neutral wells; 340,000 tested, 0.098% active; inhibition, % at 12.3 µM;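 active = mean replicate inhibition of at least 30% and at least 1% of replicates passing that level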;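 note: 0% = median of the neutral control wells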
CAL PDZ FP-2: CAL PDZ peptide-binding inhibitors, primary screen, biochemical, fluorescence polarization, Cer-tagged CAL PDZ, HTS; purified CAL PDZ, TMR-peptide fluorescence polarization, 1 h; Golgi-associated PDZ and coiled-coil motif-containing protein (Homo sapiens), Q9HD26; 330,000 tested, 0.02% active; inhibition, % at 20 µM;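 active = highest replicate inhibition of at least 40%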;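 note: plate controls were DMSO neutral control wells for no effect and unlabeled competitor peptide control wells for full effect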
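Control set: unlabelled peptide and DMSO controls / Material: purified CerCALP PDZ construct / Timing: 1 h incubation at room temperature before polarization reading / Doses: 20 µM, one dose / Detection: fluorescence polarization (mP)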
* = called active by the depositor; x = no result shown; + = active, no number. In the library only some 1.2% were active in any assay of this set; here they are far more common.

SMILES	ARNT TACC3 PPI	CAL PDZ FP-1	CaV13 ICDI inh	CAL PDZ FP-2
CCCNC(=O)N1C[C@H](C)[C@H](OC)CN(C)C(=O)c2ccc(NS(C)(=O)=O)cc2OC[C@@H]1C	13	x	x	x
CCOC(=O)C1CCCN(Cc2nc(N)nc(Nc3ccccc3)n2)C1 (stereo not drawn)	48*	-3	x	-2
Cc1ccc(C(=O)NC2CCCN(c3ccc(C(F)(F)F)cn3)C2)cn1 (stereo not drawn)	2	45*	-10	0
COc1cc(Br)cc(/C=N/N(CCO)C2=NS(=O)(=O)c3ccccc32)c1OC	2	3	-13	-4
C[C@H](NC(=O)C[C@H]1CC[C@@H](NC(=O)c2cccnc2)[C@@H](CO)O1)c1ccccc1	-5	x	x	x
O=C(COC(=O)c1ccc([N+](=O)[O-])s1)NNC(=O)c1ccccc1	42*	-3	x	0
N/C(=N\c1nc(CSc2ccccn2)cc(=O)[nH]1)Nc1ccc(Cl)cc1Cl	-3	78*	4	0
COc1ccc(-c2ccc3c(c2)O[C@@H](CN(C)CC2CCOCC2)[C@H](C)CN([C@@H](C)CO)S3(=O)=O)cc1	-7	x	x	x
Cc1ccc2nc(NC(=O)COC(=O)c3ccncc3)sc2c1	-2	62*	-6	33
CC(=O)C1=C(c2ccccc2)N(C(C)=O)n2c(C)nnc2S1	35*	-1	6	-1
C[C@@H]1CN([C@H](C)CO)C(=O)c2cc(C3=CCCCC3)cnc2O[C@H]1CN(C)Cc1cccnc1	-8	x	x	x
CCN(CC)C(=O)c1sc2nc(Cc3ccccc3)[nH]c(=O)c2c1C	0	2	6	0
Cc1cccc(NC2=C(NCCO)C(=O)c3ccccc3C2=O)c1	39*	-2	-3	0
O=S(=O)(c1ccc(Br)cc1)N1CCN=C1SCc1cccnc1	0	45*	-2	-1
CN1CCN(c2nc(-c3ccccn3)nc3ccccc23)CC1	67*	0	-4	-1
Cc1ccccc1S(=O)(=O)N1C[C@H](O)COC[C@H]2O[C@H](CC(=O)NCCc3ccccc3)CC[C@@H]21	11	x	x	x
CC(C)CC#Cc1ccc2c(c1)O[C@H](CN(C)C(=O)Cc1ccccn1)[C@@H](C)CN([C@H](C)CO)S2(=O)=O	6	x	x	x
C[C@H](CO)N1C[C@H](C)[C@@H](CN(C)C)Oc2ccc(NS(=O)(=O)c3cccs3)cc2CC1=O	5	x	x	x
C/C(Cc1ccccc1)=N\NC(=O)CNC(=O)c1ccc(Cl)cc1	-3	x	-2	0
Cc1ccc(C)c(NC(=O)CCC(=O)N/N=C/c2cc([N+](=O)[O-])ccc2O)c1	49*	-3	3	-2
O=C1C=CC(c2ccccc2)(c2ccccc2)CC1	-2	38*	-19	0
COc1ccc(-c2cn3ccccc3n2)cc1[N+](=O)[O-]	5	-2	-5	-1
Cc1noc(C)c1CCC(=O)NC1CCCN(Cc2ccc(Cl)cc2)C1 (stereo not drawn)	46*	5	-6	1
COc1ccc(NC(=O)CSc2nncn2C)cc1	-9	-3	-5	1
CCCNC(=O)C[C@@H]1CC[C@@H]2[C@H](COc3ccc(NS(=O)(=O)c4ccccc4C)cc3C(=O)N2C)O1	-10	x	x	x
SMILES	ARNT TACC3 PPI	CAL PDZ FP-1	CaV13 ICDI inh	CAL PDZ FP-2
Cc1nc(Cl)sc1C(=O)Nc1cccc(Cl)c1	5	-12	4	x
NC1=C(Br)C(=O)c2ncccc2C1=O	64*	-6	-7	0
CCOC(=O)Nc1cc2c(c(N)n1)N=C(c1ccccc1)CN2	8.7*	-3	-25	0
O=C(c1ccccn1)N1C[C@@H]2[C@H](c3ccccc31)[C@H](CO)N2C(=O)C1CC1	49*	x	x	x
C[C@@H]1CN([C@H](C)CO)C(=O)c2cc(C3=CCCCC3)cnc2O[C@H]1CN(C)Cc1ccncc1	-1	x	x	x
Cc1[nH][nH]c(=O)c1C(c1ccc(-c2cccc(Cl)c2)o1)c1c(C)[nH][nH]c1=O	50*	-7	x	-2
O=C(Nc1c(F)cc(F)cc1Br)c1cc(-c2ccccc2)on1	-3	80*	-3	-1
CC1CCN(C(=O)COC(=O)c2ccc(N3CCCC3=O)cc2)CC1	-1	46*	-6	-1
COCN(C#N)c1nc(N(C)C)nc(N(C)C)n1	-1	97*	-2	0
COC(=O)c1sccc1NC(=O)c1cccc(Cl)c1	-5	83*	-3	-3
Nc1ccc(C(=O)O)c(O)c1	-3	1	-5	-1
COc1cc(NC(=O)c2cc([N+](=O)[O-])ccc2NC(=O)CNC2CCCCC2)cc(OC)c1	x	-7	-3	0
CCN(CC)CCC(c1ccc(N(C)C)cc1)c1c(O)cc(OC)cc1OC (stereo not drawn)	30*	0	-5	-1
COc1ccc(CC(=O)Nc2c(C(=O)N3CCN(c4ncccn4)CC3)oc3ccccc23)cc1	5	43*	-14	-2
CO[C@@H]1CN(C)C(=O)c2ccc(NC(=O)Nc3cccc(Cl)c3)cc2OC[C@H](C)NC[C@H]1C	-4	x	x	x
C[C@H]1CN([C@@H](C)CO)S(=O)(=O)c2ccc(-c3ccncc3)cc2O[C@@H]1CN(C)C(=O)Nc1ccc(C(F)(F)F)cc1	-1	x	x	x
COc1cccc(NC(=O)CN(C)C(=O)CCCNC(=O)c2ccc(Cl)cc2)c1	3	1	-2	-1
COC(=O)c1cc(-c2ccccc2)sc1NC(=O)CN1C(=O)c2ccccc2C1=O	-27	123*	-5	0
CC=Cc1ccc2n(c1=O)C[C@H]1[C@H](CO)[C@@H](C(=O)N(C)C)N(C(=O)CC3CC3)[C@@H]21 (mixture of isomers)	-14	x	x	x
O=C(C[C@H]1CC[C@H]2[C@@H](COC[C@@H](O)CN2C(=O)Nc2ccccc2)O1)NCCc1ccncc1	2	x	x	x
C[C@@H]1CN([C@@H](C)CO)C(=O)c2ccccc2-c2ccccc2CO[C@H]1CN(C)C(=O)CCN(C)C	-10	x	x	x
COC(=O)c1ccc(NC(=O)CN2C(=O)NC3(CCC(C)CC3)C2=O)cc1 (stereo not drawn)	1	56*	-5	-1
Oc1cccc2ccc(Nc3ccccn3)nc12	64*	-2	-5	-2
O=C(Nc1nnc(-c2ccccc2)o1)C1CCCN1S(=O)(=O)c1cccs1 (stereo not drawn)	45*	-1	-6	-2
O=C(N[C@@H]1C=C[C@@H](CC(=O)N2CCCCC2)O[C@@H]1CO)c1ccccn1	-5	x	x	x
O=C(Cc1ccccc1)Nc1ccc(-c2nnc(-c3ccco3)o2)cc1	-4	-5	0	-2
CC(C)NC(=O)N(C)C[C@@H]1Oc2cc(C#Cc3ccc(F)cc3)ccc2S(=O)(=O)N([C@H](C)CO)C[C@@H]1C	8	x	x	x
COc1cccc(C(=O)Nc2nnc(CCS(=O)(=O)c3ccc(C)cc3)s2)c1	-34	-3	-3	1
O=C(Nc1nc(-c2ccccc2)c(-c2ccccc2)o1)c1ccc(F)cc1	46*	0	-3	-1
COCCN(CCOC)S(=O)(=O)c1ccc(C(=O)Nc2nnc(C)o2)cc1	57*	-5	x	0

Assay outcomes: PubChem, Broad Institute
